Calls of active or inactive are those of the source. The calls are words filed in the database; no cut-off is given here.

The values below come from ChEMBL document CHEMBL1150632, “Triterpenoids from Rubia yunnanensis” (2002).

Assay [1] can be described thus: Antiplatelet aggregation activity against 2 ng/mL platelet activating factor-induced rabbit platelet assessed as platelet aggregation at 150 uM relative to control. The class given is functional, Oryctolagus cuniculus. Put shortly: (§1)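 Platelets were preincubated with test sample or vehicle (0.5% DMSO) at 37 °C for 1 min. Aggregation was then triggered with arachidonic acid (100 µM), collagen (10 µg/mL), thrombin (0.1 U/mL) or PAF (2 ng/mL). Results are given as percent aggregation, mean ± SD, with significance at p < 0.05 and p < 0.01.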

Assay [2] is described as follows: Antiplatelet aggregation activity against 0.1 U/mL thrombin-induced rabbit platelet assessed as platelet aggregation at 150 uM relative to control. The class given is functional, Oryctolagus cuniculus. Put shortly: as §1
Assay [3] can be described thus: Antiplatelet aggregation activity against 100 uM arachidonic acid-induced rabbit platelet assessed as platelet aggregation at 150 uM relative to control. The format is functional, Oryctolagus cuniculus. Put shortly: as §1
Assay [4] is described as follows: Antiplatelet aggregation activity against 10 ug/mL collagen-induced rabbit platelet assessed as platelet aggregation at 100 uM relative to control. The format is functional, Oryctolagus cuniculus. An outline of the steps: as §1
Assay [5] can be described thus: Antiplatelet aggregation activity against 10 ug/mL collagen-induced rabbit platelet assessed as platelet aggregation at 150 uM relative to control. The format is functional, Oryctolagus cuniculus. Put shortly: as §1
Assay [6] can be described thus: Antiplatelet aggregation activity against 2 ng/mL platelet activating factor-induced rabbit platelet assessed as platelet aggregation at 100 uM relative to control. The class given is functional, Oryctolagus cuniculus. Put shortly: as §1
A short description of assay [7]: Antiplatelet aggregation activity against 0.1 U/mL thrombin-induced rabbit platelet assessed as platelet aggregation at 100 uM relative to control. The format is functional, Oryctolagus cuniculus. An outline of the steps: as §1
Assay [8] relates to Platelet. Kind of assay: Stimulation of rabbit platelet aggregation at 30.9 +/- 6.0 ug/mL. The format is functional, cell-based. The following applies: Oryctolagus cuniculus.
A short description of assay [9]: Antiplatelet aggregation activity against 100 uM arachidonic acid-induced rabbit platelet assessed as platelet aggregation at 100 uM relative to control. The class given is functional, Oryctolagus cuniculus. Put shortly:
as §1

In assay [10] the test system is Platelet. Kind of assay: Stimulation of rabbit platelet aggregation at 28.4 +/- 4.8 ug/mL. The format is functional, cell-based. The conditions noted are these: Oryctolagus cuniculus.

Turning to `CC(C)[C@@H]1C[C@@H](O)[C@H]2[C@@]1(C)CC[C@@]1(C)[C@H]3C(=CC[C@]21C)[C@@]1(C)CC[C@H](O)C(C)(C)[C@@H]1C[C@@H]3O` [RUBIARBONOL B], the Activity stood at 90.4% in [1]; 89.6% in assay [2]; 80.4% in assay [3]; 82.2% in assay [4]; 79.8% in assay [5].

Turning to `CC(C)[C@@H]1C[C@@H](O)[C@H]2[C@@]1(CO)CC[C@@]1(C)[C@H]3C(=CC[C@]21C)[C@@]1(C)CC[C@H](O)C(C)(C)[C@@H]1C[C@@H]3O` [RUBIARBONOL A], the Activity in [6] worked out at 91.3%; in assay [7], 90.7%; in assay [4], 89.6%; in assay [9], 83.8%. Moreover, the outcome in the assay with Platelet [8] was Active.

For `CC(=O)O[C@@H]1C[C@@H](C(C)C)[C@]2(CO)CC[C@@]3(C)[C@H]4C(=CC[C@]3(C)[C@@H]12)[C@@]1(C)CCC(=O)C(C)(C)[C@@H]1C[C@@H]4O` [RUBIARBONONE A], in the assay on Platelet [10], the outcome was Active. Moreover, the Activity in assay [6] came out at 90.3%; in [7], 91.1%; in assay [4], 88.1%; in assay [9], 85.4%.
